# Data taken from ChEMBL document CHEMBL3588850, “Multivalent Amino Sugars to Recognize Different TAR RNA Conformations” (Medchemcomm, 2014).
# What was measured:
# Nucleic Acid [1] = assay: Binding affinity to wild type HIV1 TAR RNA assessed as association constant at pH 6.8 by ethidium bromide displacement assay based Scatchard analysis method; assay type: nucleic-acid assay; conditions: Human immunodeficiency virus 1
# Method in brief: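 Ethidium bromide displacement: 5 μM EtBr with TAR RNA at 200 nM/strand (under 20% of EtBr bound) in 100 mM KCl, 10 mM SC, 0.5 mM EDTA, pH 6.8. Ligand added in concentrated aliquots, at most 4% v/v. Excitation 545 nm, emission 580–660 nm, intensity at 610 nm. Association constant obtained by Scatchard analysis of the titration data.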
# Nucleic Acid [2] = assay: Binding affinity to HIV1 TAR RNA bulgeless tetraloop mutant assessed as association constant at pH 6.8 by ethidium bromide displacement assay based Scatchard analysis method; assay type: nucleic-acid assay; conditions: Human immunodeficiency virus 1
# Method in brief: (§1)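 Synthetic 2′-ACE-protected TAR RNA, deprotected, heated 98 °C 5 min, then ice-cooled 15 min. TAR RNA at 200 nM/strand with ethidium bromide 5 μM in 100 mM KCl, 10 mM SC, 0.5 mM EDTA, pH 6.8. Ligand added stepwise, ≤4% v/v. Excitation 545 nm, emission 580–660 nm, intensity at 610 nm normalized. IC50 from sigmoidal fit of fraction EtBr displaced vs log ligand; association constants from Scatchard analysis.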
# Nucleic Acid [3] = assay: Binding affinity to HIV1 TAR RNA bulgeless tetraloop mutant at pH 6.8 by ethidium bromide displacement assay; assay type: nucleic-acid assay, Human immunodeficiency virus 1; method in brief: as §1
# Nucleic Acid [4] = assay: Binding affinity to wild type HIV1 TAR RNA at pH 6.8 by ethidium bromide displacement assay; assay type: nucleic-acid assay, Human immunodeficiency virus 1
# Method in brief: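 TAR RNA (200 nM/strand) and EtBr (5 μM) in 100 mM KCl, 10 mM SC, 0.5 mM EDTA, pH 6.8, titrated with ligand aliquots (at most 4% v/v). Fluorescence excited at 545 nm and read at 610 nm. IC50 is the ligand concentration that displaces 50% of EtBr, taken from a sigmoidal fit of fraction displaced versus log ligand concentration.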
# Nucleic Acid [5] = assay: Binding affinity to HIV1 TAR RNA tetraloop mutant at pH 6.8 by ethidium bromide displacement assay; assay type: nucleic-acid assay, Human immunodeficiency virus 1; method in brief: as §1
# Nucleic Acid [6] = assay: Binding affinity to HIV1 TAR RNA U3 bulge mutant at pH 6.8 by ethidium bromide displacement assay; assay type: nucleic-acid assay, Human immunodeficiency virus 1; method in brief: as §1
# Nucleic Acid [7] = assay: Binding affinity to HIV1 TAR RNA bulgeless mutant at pH 6.8 by ethidium bromide displacement assay; assay type: nucleic-acid assay, Human immunodeficiency virus 1; method in brief: as §1
# Nucleic Acid [8] = assay: Binding affinity to HIV1 TAR RNA bulgeless mutant assessed as association constant at pH 6.8 by ethidium bromide displacement assay based Scatchard analysis method; assay type: nucleic-acid assay; conditions: Human immunodeficiency virus 1; method in brief: as §1
# Nucleic Acid [9] = assay: Binding affinity to HIV1 TAR RNA tetraloop mutant assessed as association constant at pH 6.8 by ethidium bromide displacement assay based Scatchard analysis method; assay type: nucleic-acid assay; conditions: Human immunodeficiency virus 1; method in brief: as §1
# Nucleic Acid [10] = assay: Binding affinity to HIV1 TAR RNA U3 bulge mutant at assessed as association constant at pH 6.8 by ethidium bromide displacement assay based Scatchard analysis method; assay type: nucleic-acid assay; conditions: Human immunodeficiency virus 1; method in brief: as §1
# [11] = test system: Human immunodeficiency virus 1; assay: Induction of thermal stability changes in wild type HIV1 TAR RNA assessed as change in melting temperature using 2 molar equivalents of compound pre-incubated for 4 hrs at pH 6.8 at 4 degC before test by UV thermal denaturation assay
# [12] = test system: Human immunodeficiency virus 1; assay: Induction of thermal stability changes in HIV1 TAR RNA tetraloop mutant assessed as change in melting temperature using 2 molar equivalents of compound pre-incubated for 4 hrs at pH 6.8 at 4 degC before test by UV thermal denaturation assay
# Method in brief: (§2)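 TAR RNA mutants at 1 μM/strand mixed with 1 or 2 molar equivalents of ligand in 100 mM KCl, 10 mM SC, 0.5 mM EDTA, pH 6.8, then held 4 h at 4 °C. Absorbance at 260 nm in 1 cm cuvettes, 15–100 °C, heating 0.3 °C/min. Tm taken from first-derivative plots and compared with the no-ligand sample.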
# [13] = test system: Human immunodeficiency virus 1; assay: Induction of thermal stability changes in HIV1 TAR RNA U3 bulge mutant assessed as change in melting temperature using 1 molar equivalents of compound pre-incubated for 4 hrs at pH 6.8 at 4 degC before test by UV thermal denaturation assay; method in brief: as §2
# [14] = test system: Human immunodeficiency virus 1; assay: Induction of thermal stability changes in wild type HIV1 TAR RNA assessed as change in melting temperature using 1 molar equivalents of compound pre-incubated for 4 hrs at pH 6.8 at 4 degC before test by UV thermal denaturation assay
# [15] = test system: Human immunodeficiency virus 1; assay: Induction of thermal stability changes in HIV1 TAR RNA tetraloop mutant assessed as change in melting temperature using 1 molar equivalents of compound pre-incubated for 4 hrs at pH 6.8 at 4 degC before test by UV thermal denaturation assay; method in brief: as §2
# [16] = test system: Human immunodeficiency virus 1; assay: Induction of thermal stability changes in HIV1 TAR RNA bulgeless tetraloop mutant assessed as change in melting temperature using 1 molar equivalents of compound pre-incubated for 4 hrs at pH 6.8 at 4 degC before test by UV thermal denaturation assay; method in brief: as §2
# [17] = test system: Human immunodeficiency virus 1; assay: Induction of thermal stability changes in HIV1 TAR RNA bulgeless mutant assessed as change in melting temperature using 1 molar equivalents of compound pre-incubated for 4 hrs at pH 6.8 at 4 degC before test by UV thermal denaturation assay; method in brief: as §2
# [18] = test system: Human immunodeficiency virus 1; assay: Induction of thermal stability changes in HIV1 TAR RNA U3 bulge mutant assessed as change in melting temperature using 2 molar equivalents of compound pre-incubated for 4 hrs at pH 6.8 at 4 degC before test by UV thermal denaturation assay; method in brief: as §2
structure (smiles),measurement,setting,value
NC[C@@H]1O[C@H](O[C@H]2[C@@H](O)[C@H](O[C@@H]3[C@@H](O)[C@H](N)C[C@H](N)[C@H]3O[C@H]3O[C@H](CN)[C@@H](O)[C@H](O)[C@H]3N)O[C@@H]2Cn2cc(COCCCCCCCCOCc3cn(C[C@H]4O[C@@H](O[C@@H]5[C@@H](O)[C@H](N)C[C@H](N)[C@H]5O[C@H]5O[C@H](CN)[C@@H](O)[C@H](O)[C@H]5N)[C@H](O)[C@@H]4O[C@H]4O[C@@H](CN)[C@@H](O)[C@H](O)[C@H]4N)nn3)nn2)[C@H](N)[C@@H](O)[C@@H]1O,K,Nucleic Acid [1],7.6 ×10⁶ /M
same,K,Nucleic Acid [2],7.2 ×10⁷ /M
same,IC50,Nucleic Acid [3],106 nM
same,IC50,Nucleic Acid [4],156 nM
same,IC50,Nucleic Acid [5],188 nM
same,IC50,Nucleic Acid [6],234 nM
same,IC50,Nucleic Acid [7],108 nM
same,K,Nucleic Acid [8],6.8 ×10⁷ /M
same,K,Nucleic Acid [9],1.4 ×10⁷ /M
same,K,Nucleic Acid [10],4.8 ×10⁶ /M
NC[C@@H]1O[C@H](O[C@H]2[C@@H](O)[C@H](O[C@@H]3[C@@H](O)[C@H](N)C[C@H](N)[C@H]3O[C@H]3O[C@H](CN)[C@@H](O)[C@H](O)[C@H]3N)O[C@@H]2CO)[C@H](N)[C@@H](O)[C@@H]1O [FRAMYCETIN],K,Nucleic Acid [2],1.6 ×10⁷ /M
same,ΔTm,[11],0.5 °C
same,IC50,Nucleic Acid [3],192 nM
same,IC50,Nucleic Acid [4],378 nM
same,ΔTm,[12],1 °C
same,ΔTm,[13],0 °C
same,ΔTm,[14],0.2 °C
same,ΔTm,[15],1 °C
same,IC50,Nucleic Acid [5],684 nM
same,ΔTm,[16],0 °C
same,ΔTm,[17],1 °C
same,IC50,Nucleic Acid [7],150 nM
same,ΔTm,[18],1 °C
same,K,Nucleic Acid [8],3 ×10⁷ /M
NC[C@@H]1O[C@H](O[C@H]2[C@@H](O)[C@H](O[C@@H]3[C@@H](O)[C@H](N)C[C@H](N)[C@H]3O[C@H]3O[C@H](CN)[C@@H](O)[C@H](O)[C@H]3N)O[C@@H]2Cn2cc(CCCCc3cn(C[C@H]4O[C@@H](O[C@@H]5[C@@H](O)[C@H](N)C[C@H](N)[C@H]5O[C@H]5O[C@H](CN)[C@@H](O)[C@H](O)[C@H]5N)[C@H](O)[C@@H]4O[C@H]4O[C@@H](CN)[C@@H](O)[C@H](O)[C@H]4N)nn3)nn2)[C@H](N)[C@@H](O)[C@@H]1O,K,Nucleic Acid [1],2.6 ×10⁷ /M
same,K,Nucleic Acid [2],1.2 ×10⁷ /M
same,IC50,Nucleic Acid [3],216 nM
same,IC50,Nucleic Acid [4],144 nM
same,IC50,Nucleic Acid [5],278 nM
same,IC50,Nucleic Acid [6],278 nM
same,IC50,Nucleic Acid [7],160 nM
same,K,Nucleic Acid [8],2.2 ×10⁷ /M
same,K,Nucleic Acid [10],2.1 ×10⁶ /M
NC[C@@H]1O[C@H](O[C@H]2[C@@H](O)[C@H](O[C@@H]3[C@@H](O)[C@H](N)C[C@H](N)[C@H]3O[C@H]3O[C@H](CN)[C@@H](O)[C@H](O)[C@H]3N)O[C@@H]2Cn2cc(CCCc3cn(C[C@H]4O[C@@H](O[C@@H]5[C@@H](O)[C@H](N)C[C@H](N)[C@H]5O[C@H]5O[C@H](CN)[C@@H](O)[C@H](O)[C@H]5N)[C@H](O)[C@@H]4O[C@H]4O[C@@H](CN)[C@@H](O)[C@H](O)[C@H]4N)nn3)nn2)[C@H](N)[C@@H](O)[C@@H]1O,K,Nucleic Acid [1],7.1 ×10⁷ /M
same,K,Nucleic Acid [2],7.5 ×10⁷ /M
same,IC50,Nucleic Acid [3],146 nM
same,IC50,Nucleic Acid [4],118 nM
same,IC50,Nucleic Acid [5],190 nM
same,IC50,Nucleic Acid [6],224 nM
same,IC50,Nucleic Acid [7],134 nM
same,K,Nucleic Acid [8],8.9 ×10⁷ /M
same,K,Nucleic Acid [9],1.4 ×10⁷ /M
same,K,Nucleic Acid [10],6.9 ×10⁶ /M
NC[C@@H]1O[C@H](O[C@H]2[C@@H](O)[C@H](O[C@@H]3[C@@H](O)[C@H](N)C[C@H](N)[C@H]3O[C@H]3O[C@H](CN)[C@@H](O)[C@H](O)[C@H]3N)O[C@@H]2Cn2cc(CCCCCCc3cn(C[C@H]4O[C@@H](O[C@@H]5[C@@H](O)[C@H](N)C[C@H](N)[C@H]5O[C@H]5O[C@H](CN)[C@@H](O)[C@H](O)[C@H]5N)[C@H](O)[C@@H]4O[C@H]4O[C@@H](CN)[C@@H](O)[C@H](O)[C@H]4N)nn3)nn2)[C@H](N)[C@@H](O)[C@@H]1O,K,Nucleic Acid [1],6.6 ×10⁷ /M
same,K,Nucleic Acid [2],5.9 ×10⁷ /M
same,IC50,Nucleic Acid [3],150 nM
same,IC50,Nucleic Acid [4],126 nM
same,IC50,Nucleic Acid [5],214 nM
same,IC50,Nucleic Acid [6],256 nM
same,IC50,Nucleic Acid [7],146 nM
same,K,Nucleic Acid [8],6.3 ×10⁷ /M
same,K,Nucleic Acid [9],5 ×10⁶ /M
same,K,Nucleic Acid [10],3.8 ×10⁶ /M
